{"source": "ChEMBL document CHEMBL5335790", "about": "“Design, synthesis and biological evaluation of novel 2,4-thiazolidinedione derivatives able to target the human BAG3 protein” (Eur J Med Chem, 2023)", "key": {"[1]": {"test_system": "HD-MB03", "assay": "Induction of apoptosis in human HD-MB03 cells assessed as cell shrinkage at 20 uM incubated for 24 hrs in presence of chloroquine by bright field imaging analysis", "assay_type": "functional, cell-based"}, "[2]": {"test_system": "HD-MB03", "assay": "Induction of autophagy in human HD-MB03 cells assessed as increase in LC3 green fluorescence at 20 uM incubated for 24 hrs by immunofluorescence analysis", "assay_type": "functional, cell-based", "procedure,_shortened": "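HD-MB03 cells transfected with a fluorescent LC3 plasmid, then treated 24 h later with 20 µM, alone or with chloroquine, for 24 h. Live cells stained 30 min with 50 nM LysoTracker Red and 10 µM Hoechst, then imaged by confocal microscopy. Fluorescence per field was expressed relative to DMSO control set to 1. Mean ± SD of three experiments; 2-way ANOVA.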"}, "[3]": {"test_system": "HD-MB03", "assay": "Induction of cell cycle arrest in human HD-MB03 cells assessed as accumulation of cells at G2/M phase at 10 uM incubated for 48 hrs by RNase/PI staining based cytofluorimetric analysis (reference value: 4.4%)", "assay_type": "functional"}, "[4]": {"test_system": "HD-MB03", "assay": "Induction of apoptosis in human HD-MB03 cells at 20 uM by Annexin V-FITC/PI staining based cytofluorimetric analysis", "assay_type": "functional, cell-based", "conditions": "time 48-72 hrs, TDE = time-dependent effect", "procedure,_shortened": "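HD-MB03 cells treated with 20 µM, then stained with annexin V-FITC and PI and analysed by flow cytometry. Mean ± SEM of three independent experiments; 2-way ANOVA with Tukey correction.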"}, "[5]": {"test_system": "HD-MB03", "assay": "Sensitization of chemotherapy induced cytotoxicity against human HD-MB03 cells assessed as inhibition of cell growth at 20 uM incubated for 72 hrs in presence of 0.25 unit of vincristine, etoposide, cisplatin, cyclophosphamide by resazurin dye based analysis (reference value: 73.44 +/- 0.92%)", "assay_type": "functional"}, "[6]": {"test_system": "HD-MB03", "assay": "Sensitization of chemotherapy induced cytotoxicity against human HD-MB03 cells assessed as inhibition of cell growth at 1.25 uM incubated for 72 hrs in presence of 1 unit of vincristine, etoposide, cisplatin, cyclophosphamide by resazurin dye based analysis (reference value: 91.53 +/- 1.15%)", "assay_type": "functional"}, "[7]": {"test_system": "HD-MB03", "assay": "Sensitization of chemotherapy induced cytotoxicity against human HD-MB03 cells assessed as inhibition of cell growth at 5 uM incubated for 72 hrs in presence of 0.12 unit of vincristine, etoposide, cisplatin, cyclophosphamide by resazurin dye based analysis (reference value: 51.43 +/- 1.17%)", "assay_type": "functional"}, "[8]": {"test_system": "HD-MB03", "assay": "Induction of autophagy in human HD-MB03 cells assessed as autophagic vacuole formation at 20 uM incubated for 24 hrs by bright field imaging analysis", "assay_type": "functional, cell-based"}, "[9]": {"test_system": "HD-MB03", "assay": "Sensitization of chemotherapy induced cytotoxicity against human HD-MB03 cells assessed as inhibition of cell growth at 20 uM incubated for 72 hrs in presence of 1 unit of vincristine, etoposide, cisplatin, cyclophosphamide by resazurin dye based analysis (reference value: 91.53 +/- 1.15%)", "assay_type": "functional"}, "[10]": {"test_system": "HD-MB03", "assay": "Sensitization of chemotherapy induced cytotoxicity against human HD-MB03 cells assessed as inhibition of cell growth at 20 uM incubated for 72 hrs in presence of 0.5 unit of vincristine, etoposide, cisplatin, cyclophosphamide by resazurin dye based analysis (reference value: 83.74+/- 0.54%)", "assay_type": "functional"}, "[11]": {"test_system": "HD-MB03", "assay": "Sensitization of chemotherapy induced cytotoxicity against human HD-MB03 cells assessed as inhibition of cell growth at 10 uM incubated for 72 hrs in presence of 0.5 unit of vincristine, etoposide, cisplatin, cyclophosphamide by resazurin dye based analysis (reference value: 83.74+/- 0.54%)", "assay_type": "functional"}, "[12]": {"test_system": "HD-MB03", "assay": "Sensitization of chemotherapy induced cytotoxicity against human HD-MB03 cells assessed as inhibition of cell growth at 10 uM incubated for 72 hrs in presence of 0.25 unit of vincristine, etoposide, cisplatin, cyclophosphamide by resazurin dye based analysis (reference value: 73.44 +/- 0.92%)", "assay_type": "functional"}, "[13]": {"test_system": "A549", "assay": "Antiproliferative activity against human A549 cells assessed as cell growth inhibition incubated for 72 hrs by resazurin dye based analysis", "assay_type": "functional", "procedure,_shortened": "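Cells seeded at 2000/well, treated 24 h later with compounds in a 6-point 2-fold dose series, duplicate wells, two independent experiments. After 72 h, resazurin was added at 44 µM final for 3 h at 37 °C and fluorescence was read at 590 nm. Viability was normalized to 1 µM bortezomib (positive) and 0.5% DMSO (negative) controls. GI50 is the mean ± SEM of dose-response curves.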"}, "[14]": {"test_system": "HD-MB03", "assay": "Cytotoxicity against human HD-MB03 cells assessed as inhibition of cell growth at 10 uM incubated for 72 hrs by resazurin dye based analysis relative to control", "assay_type": "functional", "procedure,_shortened": "(§1)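 Resazurin viability in HD-MB03 cells, 2000/well, single-agent arm of the 6x6 matrix. Inhibitor was added 24 h after seeding, in a 6-point 2-fold series, duplicates, two independent experiments. After 72 h exposure, resazurin was added at 44 µM final for 3 h at 37 °C and fluorescence read at 590 nm. Viability normalized to 1 µM bortezomib and 0.5% DMSO controls.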"}, "[15]": {"assay": "Cytotoxicity against resting human PBMC cells assessed as cell growth inhibition incubated for 72 hrs by MTT assay", "assay_type": "toxicity, cell-based"}, "[16]": {"test_system": "HD-MB03", "assay": "Induction of cell cycle arrest in human HD-MB03 cells assessed as accumulation of cells at S phase at 10 uM incubated for 72 hrs by RNase/PI staining based cytofluorimetric analysis (reference value: 40.9%)", "assay_type": "functional"}, "[17]": {"test_system": "HD-MB03", "assay": "Sensitization of chemotherapy induced cytotoxicity against human HD-MB03 cells assessed as inhibition of cell growth at 5 uM incubated for 72 hrs in presence of 2 unit of vincristine, etoposide, cisplatin, cyclophosphamide by resazurin dye based analysis (reference value: 97.7 +/- 1.3%)", "assay_type": "functional"}, "[18]": {"test_system": "HD-MB03", "assay": "Cytotoxicity against human HD-MB03 cells assessed as inhibition of cell growth at 5 uM incubated for 72 hrs by resazurin dye based analysis relative to control", "assay_type": "functional", "procedure,_shortened": "as §1"}, "[19]": {"target": "T1, BAG family molecular chaperone regulator 3 (Homo sapiens, UniProt O95817)", "T1 sequence (O95817 whole entry)": "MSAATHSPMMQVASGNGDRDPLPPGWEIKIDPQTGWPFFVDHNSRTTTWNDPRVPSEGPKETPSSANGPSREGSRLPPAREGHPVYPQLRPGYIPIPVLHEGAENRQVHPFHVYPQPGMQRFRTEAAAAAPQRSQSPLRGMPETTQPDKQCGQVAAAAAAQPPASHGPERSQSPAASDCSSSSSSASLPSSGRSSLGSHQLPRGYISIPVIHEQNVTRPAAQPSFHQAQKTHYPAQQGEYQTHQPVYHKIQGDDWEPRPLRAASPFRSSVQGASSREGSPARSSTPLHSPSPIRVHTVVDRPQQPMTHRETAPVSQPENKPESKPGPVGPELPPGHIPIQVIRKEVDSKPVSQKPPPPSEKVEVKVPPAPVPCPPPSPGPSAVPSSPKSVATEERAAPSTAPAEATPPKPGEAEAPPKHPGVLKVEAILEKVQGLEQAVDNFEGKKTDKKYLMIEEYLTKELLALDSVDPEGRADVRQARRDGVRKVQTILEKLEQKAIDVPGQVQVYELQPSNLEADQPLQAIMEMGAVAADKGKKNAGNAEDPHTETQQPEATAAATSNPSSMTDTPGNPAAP", "assay": "Binding affinity to CM4 sensorchip immobilized C-terminal His tagged human BAG3 transfected in HEK293T cells assessed as signal saturation at 50 uM by SPR analysis"}, "[20]": {"test_system": "HD-MB03", "assay": "Sensitization of chemotherapy induced cytotoxicity against human HD-MB03 cells assessed as inhibition of cell growth at 5 uM incubated for 72 hrs in presence of 0.25 unit of vincristine, etoposide, cisplatin, cyclophosphamide by resazurin dye based analysis (reference value: 73.44 +/- 0.92%)", "assay_type": "functional"}, "[21]": {"target": "T1, BAG family molecular chaperone regulator 3", "assay": "Binding affinity to C-terminal His tagged human BAG3 transfected in HEK293T cells assessed as protein-ligand complex formation by measuring saturated protein magnetization via intermolecular spin-diffusion at 125 uM by STD NMR experiment"}, "[22]": {"test_system": "HD-MB03", "assay": "Sensitization of chemotherapy induced cytotoxicity against human HD-MB03 cells assessed as inhibition of cell growth at 2.5 uM incubated for 72 hrs in presence of 0.5 unit of vincristine, etoposide, cisplatin, cyclophosphamide by resazurin dye based analysis (reference value: 83.74+/- 0.54%)", "assay_type": "functional"}, "[23]": {"test_system": "HD-MB03", "assay": "Sensitization of chemotherapy induced cytotoxicity against human HD-MB03 cells assessed as inhibition of cell growth at 2.5 uM incubated for 72 hrs in presence of 2 unit of vincristine, etoposide, cisplatin, cyclophosphamide by resazurin dye based analysis (reference value: 97.7 +/- 1.3%)", "assay_type": "functional"}}, "note": "Active and inactive are the calls of the source. The calls are words filed in the database; no cut-off is given here."}
{"smiles": "CC(C(=O)N1CCOCC1)N1C(=O)S/C(=C\\c2cccc(O)c2O)C1=O", "note": "(racemic)", "values": [{"measurement": "Activity", "setting": "[1]", "value": "Active"}, {"measurement": "Activity", "setting": "[2]", "value": "Active"}, {"measurement": "Activity", "setting": "[3]", "value": 6.11, "unit": "%"}, {"measurement": "Activity", "setting": "[4]", "value": "Tde"}, {"measurement": "inhibition at 20 µM", "setting": "[5]", "value": 80.8, "unit": "%"}, {"measurement": "inhibition at 1.25 µM", "setting": "[6]", "value": 93.1, "unit": "%"}, {"measurement": "inhibition at 5 µM", "setting": "[7]", "value": 62.3, "unit": "%"}, {"measurement": "Activity", "setting": "[8]", "value": "Active"}, {"measurement": "inhibition at 20 µM", "setting": "[9]", "value": 89.1, "unit": "%"}, {"measurement": "inhibition at 20 µM", "setting": "[10]", "value": 87.7, "unit": "%"}, {"measurement": "inhibition at 10 µM", "setting": "[11]", "value": 89.1, "unit": "%"}, {"measurement": "inhibition at 10 µM", "setting": "[12]", "value": 82.2, "unit": "%"}, {"measurement": "GI50", "setting": "[13]", "value": 28, "unit": "µM"}, {"measurement": "inhibition at 10 µM", "setting": "[14]", "value": 26.8, "unit": "%"}, {"measurement": "GI50 at 72 h", "setting": "[15]", "value": "> 100", "unit": "µM"}, {"measurement": "Activity", "setting": "[16]", "value": 24.8, "unit": "%"}, {"measurement": "inhibition at 5 µM", "setting": "[17]", "value": 95.2, "unit": "%"}, {"measurement": "inhibition at 5 µM", "setting": "[18]", "value": 3, "unit": "%"}, {"measurement": "Activity", "setting": "[19]", "value": "Active"}, {"measurement": "inhibition at 5 µM", "setting": "[20]", "value": 76.7, "unit": "%"}, {"measurement": "Activity", "setting": "[21]", "value": "Active"}, {"measurement": "inhibition at 2.5 µM", "setting": "[22]", "value": 83.3, "unit": "%"}, {"measurement": "inhibition at 2.5 µM", "setting": "[23]", "value": 95.4, "unit": "%"}]}
